Assay results collected from several papers.
Lines come from different studies, so protocols differ.

O=C1C(NCCc2ccc(O)cc2)=CC2=NCCc3c[nH]c1c32 gave an IC50 of 291 nM (Plasmodium falciparum; parasite growth, SYBR Green; DD2; blood stage).
With O=C(NO)c1ccc(CNc2nc3cccc(-c4ccc5c(c4)OCO5)n3n2)cc1 the GI50 was 680 nM (NCI-H460; cell growth or viability, SRB).
The IC50 of Cn1cc2c3c1C(=O)C(NCCc1ccc(O)cc1)=CC3=[N+](C)CC2 is reported as 394 nM (Plasmodium falciparum; parasite growth, SYBR Green; W2; blood stage).
The inhibition of O=C(/C=C/c1cn(Cc2cn(-c3ccnc4cc(Cl)ccc34)nn2)c2ccccc12)c1ccc(Cl)cc1Cl is reported as 4.87% (Plasmodium falciparum; parasite growth, SYBR Green; 3D7; 5 µM, blood stage).
Nc1ncnc2c1c(/C=C/C(=O)N1CCC(O)CC1)nn2CC1CCCC1 gave an EC50 of > 30000 nM (FLO-1; cell growth or viability, resazurin; 5 days).
For O=C1C=C2NCCc3c[nH]c(c32)C1=O, the IC50 was 25000 nM (Plasmodium falciparum; parasite growth, SYBR Green; W2; blood stage).
O=C(/C=C/c1cn(Cc2cn(-c3ccnc4cc(Cl)ccc34)nn2)c2ccccc12)c1ccc(F)cc1 has an inhibition of 47.1% (Plasmodium falciparum; parasite growth, SYBR Green; 3D7; 10 µM, blood stage).
CNc1ncc2c(/C=C/C(=O)N3CCCC(OC)C3)nn(Cc3cccc(C)c3)c2n1 (centres unmarked) gave an EC50 of 13800 nM (FLO-1; cell growth or viability, resazurin; 5 days).
O=C(/C=C/c1cn(Cc2cn(-c3ccnc4cc(Cl)ccc34)nn2)c2ccccc12)c1cccc([N+](=O)[O-])c1 has an inhibition of 36% (Plasmodium falciparum; parasite growth, SYBR Green; 3D7; 10 µM, blood stage).
For C=CC(=O)NC1CCN(c2ncc3ncnc(Nc4ccc(Oc5ccc6c(c5)ncn6C)c(C)c4)c3n2)CC1, the EC50 was 46.3 nM (SW900; cell growth or viability).
CNc1ncc2c(/C=C/C(=O)N3CCC(OC)CC3)nn(Cc3ccc(OC)cc3)c2n1 gave an EC50 of 1130 nM (FLO-1; cell growth or viability, resazurin; 5 days).
The inhibition of CCN(CC)CCCC(C)Nc1ccnc2cc(Cl)ccc12 (centres unmarked) is reported as 52.5% (Plasmodium falciparum; parasite growth, SYBR Green; 3D7; 25 nM, blood stage).
CNc1ncc2c(/C=C/C(=O)N3CCC(OC)CC3)nn(CC3CCCO3)c2n1 (centres unmarked) has an EC50 of > 30000 nM (FLO-1; cell growth or viability, resazurin; 5 days).
For COCC(=O)N1CCCC(C(=O)NCc2nc(-c3ccccc3)cs2)C1 (racemic), the EC50 was 150 nM (Plasmodium falciparum; parasite growth, SYBR Green; 72 h).
